CHRM5 PAM: positive allosteric modulators of human muscarinic M5 receptor; CHO-K1 hM5, Fluo-8 calcium, ACh EC20 PAM; 0% = ACh EC20, 100% = ACh EC100; activation, % at 3 µM; actives 0.3% (n = 360,000); P08912;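 active = activation above the run cutoff, the mean activation of all test compounds plus 3 SD, cut at about 18% in these data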
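system = human M5 receptor in CHO-K1 cells | reagent = EC20 acetylcholine as agonist stimulus | compound dosing = single-point, 3 µM nominal | incubation = Fluo-8 loading 80 min at 37 °C plus 30 min room temperature | detection = Fluo-8 calcium dye fluorescence, kinetic read | benchmarks = low control EC20 acetylcholine (0%), high control EC100 acetylcholine (100%)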
CHRM5 antagonist: blocks acetylcholine activation of human M5 receptor | P08912 | CHO-hM5 cells, Fluo-8 calcium fluorescence, ACh EC80 | inhibition, % at 3 µM | actives 0.59% (n = 360,000) | AID 624040;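 active = inhibition above a per-plate cutoff, the mean of that plate's test compounds plus 3 SD, cut at about 27% in these data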;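 note: 0% = acetylcholine EC80 with DMSO and 100% = DMSO without agonist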
CHRM4 antagonist: blocks acetylcholine activation of human M4 receptor. P08173. CHO-hM4 cells, ACh EC80, Fluo-8 calcium fluorescence. inhibition, % at 3 µM. actives 0.73% (n = 360,000);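 active = inhibition above its plate's cutoff, the mean inhibition of sample wells plus 3 SD, cut at about 27% in these data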;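 note: 0% = acetylcholine EC80 with DMSO and 100% = DMSO without agonist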
Target sequence (P08173 whole entry, looked up): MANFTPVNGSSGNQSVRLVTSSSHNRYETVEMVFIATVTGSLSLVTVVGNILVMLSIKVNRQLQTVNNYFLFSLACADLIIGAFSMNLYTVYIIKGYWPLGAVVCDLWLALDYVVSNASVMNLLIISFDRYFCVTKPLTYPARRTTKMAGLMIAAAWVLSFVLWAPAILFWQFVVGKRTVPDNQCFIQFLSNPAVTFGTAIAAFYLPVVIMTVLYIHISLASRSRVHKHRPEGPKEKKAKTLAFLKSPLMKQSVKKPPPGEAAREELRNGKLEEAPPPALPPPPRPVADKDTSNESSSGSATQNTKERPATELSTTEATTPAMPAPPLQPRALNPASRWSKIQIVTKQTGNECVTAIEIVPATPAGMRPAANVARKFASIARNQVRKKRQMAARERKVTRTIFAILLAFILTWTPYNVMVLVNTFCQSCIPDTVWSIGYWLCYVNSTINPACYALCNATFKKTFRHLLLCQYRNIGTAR
CHRM4 PAM: CHRM4 positive allosteric modulation | P08173 | CHO-K1 hM4/Gqi5, Fluo-8 calcium fluorescence, ACh EC20; 0% = ACh EC20, 100% = maximal ACh | activation, % at 3 µM | actives 0.4% (n = 360,000);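 active = activation above its plate's cutoff, the mean activation of sample wells plus 3 SD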
M4 ag: CHRM4 agonism in calcium assay. actives 0.14% (n = 360,000). CHO-K1 hM4/Gqi5, Fluo-8 calcium fluorescence; vehicle 0%, full acetylcholine response 100%. activation, % at 3 µM. P08173. AID 624127;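 active = activation above the run mean over all test wells plus 3 SD, cut at about 32% in these data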;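 note: peak over basal fluorescence ratio per well then scaled between controls; 0% = DMSO wells and 100% = acetylcholine at EC100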
M5 ag: CHRM5 agonism in calcium assay. P08912. AID 624037. activation, % at 3 µM. actives 0.19% (n = 360,000). CHO-K1 hM5 cells, Fluo-8 calcium fluorescence; 0% DMSO wells, 100% maximal acetylcholine response;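 active = activation above the run's mean over test compounds plus 3 SD, cut at about 23% in these data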;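 note: signal is peak over basal fluorescence ratio across the kinetic read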
An asterisk follows results filed as active. Hits are enriched below; roughly 1.8% of the tested compounds scored in any of these assays.

What do the screens show for `CCOC(=O)c1ccc(S(=O)(=O)NCCNCc2ccccc2)cc1`?
CHRM5 PAM: -3.2; CHRM5 antagonist: 6.4; CHRM4 antagonist: 9.0; CHRM4 PAM: -5.9; M4 ag: 3.7; M5 ag: -2.4

Results for CN(C)c1ccc(NC(=O)CN2CCC(N3CCCCC3)CC2)cc1 ?
CHRM5 PAM: 23.6*; CHRM5 antagonist: -0.3; CHRM4 antagonist: -16.6; CHRM4 PAM: 6.7; M4 ag: 0.7; M5 ag: -2.5

Results for CC(=O)Oc1ccccc1/C=C/c1ccc2ccccc2[n+]1C ?
CHRM5 PAM: -17.1; CHRM5 antagonist: 32.5*; CHRM4 antagonist: 14.0; CHRM4 PAM: -13.5; M4 ag: 0.0; M5 ag: -8.5

What do the screens show for `CCOC(=O)N1CCN(c2nc3ccc(C)cc3n3cnnc23)CC1`?
CHRM5 PAM: 1.9; CHRM5 antagonist: 2.8; CHRM4 antagonist: -12.8; CHRM4 PAM: 1.9; M4 ag: 0.4; M5 ag: -0.8

What do the screens show for `Cc1ccc(NC(=O)Cc2nn(C)c(=O)c3ccccc23)cc1F`?
CHRM5 PAM: -15.7; CHRM5 antagonist: 15.1; CHRM4 antagonist: 32.8*; CHRM4 PAM: -11.9; M4 ag: 4.7; M5 ag: 4.7

How did CC(=O)OCCn1c2nc(=O)[nH]c(=O)c-2nc2cc(C)c(C)cc21 do in these assays?
CHRM5 PAM: -29.6; CHRM5 antagonist: 42.0*; CHRM4 antagonist: 37.4*; CHRM4 PAM: -18.3; M4 ag: 229.5*; M5 ag: 417.5*

What do the screens show for `O=C(NNC(=O)C1CC=CCC1)c1ccccc1Cl` (stereo not given)?
CHRM5 PAM: -7.1; CHRM5 antagonist: 8.2; CHRM4 antagonist: 6.0; CHRM4 PAM: -5.0; M4 ag: 0.4; M5 ag: 0.0

How did CCOC(=O)c1sc(NC(=O)C2CC(=O)N(c3ccccc3OC)C2)nc1C (stereo not given) do in these assays?
CHRM5 PAM: -7.8; CHRM5 antagonist: 3.6; CHRM4 antagonist: -3.5; CHRM4 PAM: 1.5; M4 ag: 4.1; M5 ag: 1.9

What do the screens show for `CC(=O)C12OC(C)(C)OC1CC1C3CCC4=CC(=O)C=CC4(C)C3(F)C(O)CC12C` (stereo not given)?
CHRM5 PAM: 2.5; CHRM5 antagonist: 14.5; CHRM4 antagonist: -17.1; CHRM4 PAM: 4.3; M4 ag: 0.7; M5 ag: 1.6

What do the screens show for `OC1(c2cccc(C(F)(F)F)c2)CCN(c2ncnc3c2[nH]c2ccc(F)cc23)CC1`?
CHRM5 PAM: -21.7; CHRM5 antagonist: 31.0*; CHRM4 antagonist: 20.2; CHRM4 PAM: -18.6; M4 ag: 14.5; M5 ag: 0.7

What do the screens show for `CN(C)c1ccc(CN2CCC(C(=O)NC(c3ccc(F)cc3)c3ccc4ccccc4n3)CC2)cc1` (stereo not given)?
CHRM5 PAM: -17.5; CHRM5 antagonist: 35.8*; CHRM4 antagonist: 7.7; CHRM4 PAM: -6.8; M4 ag: 7.9; M5 ag: -1.8

What do the screens show for `O=C(COC(=O)C1CCC1)NCc1ccccc1`?
CHRM5 PAM: 7.0; CHRM5 antagonist: -4.1; CHRM4 antagonist: 1.9; CHRM4 PAM: 24.1*; M4 ag: 1.6; M5 ag: -2.0

Results for Cc1ccc(NC(=O)OCc2ccccc2S(C)=O)cc1 (stereo not given) ?
CHRM5 PAM: -2.6; CHRM5 antagonist: 21.5; CHRM4 antagonist: 6.0; CHRM4 PAM: -3.3; M4 ag: 2.5; M5 ag: -2.7

Results for CC(=O)c1nnn(-c2ccc([N+](=O)[O-])cc2)c1C ?
CHRM5 PAM: -0.6; CHRM5 antagonist: -5.6; CHRM4 antagonist: -2.9; CHRM4 PAM: -5.1; M4 ag: 0.0; M5 ag: -0.6

Results for CC(=O)NS(=O)(=O)c1ccc(NC(=O)C2c3ccccc3Oc3ccccc32)cc1 ?
CHRM5 PAM: 22.4*; CHRM5 antagonist: -9.9; CHRM4 antagonist: -10.8; CHRM4 PAM: 16.9; M4 ag: 0.8; M5 ag: -9.0

How did CCc1nc2c(OCCOC)cccn2c1N(C)C(=O)Nc1ccccc1OC do in these assays?
CHRM5 PAM: 0.6; CHRM5 antagonist: -4.6; CHRM4 antagonist: 1.4; CHRM4 PAM: -3.5; M4 ag: 0.8; M5 ag: 0.8

What do the screens show for `CN(CCCNC(=O)CSc1cc(=O)n(C)c2ccc(Cl)cc12)Cc1ccccc1`?
CHRM5 PAM: 0.3; CHRM5 antagonist: -7.3; CHRM4 antagonist: -6.2; CHRM4 PAM: -2.8; M4 ag: 0.5; M5 ag: -8.2
